How the values were obtained:
Type in all cases: functional
Rattus norvegicus [1] = assay: Percent change in volume of foot edema of test compound to that of positive control was determined at a dose of 31.6 mg/kg in rat; -49/-78
Rattus norvegicus [2] = assay: Percent change in volume of foot edema of test compound to that of positive control was determined at a dose of 10 mg/kg in rat; -26/-62
Rattus norvegicus [3] = assay: Percent change in volume of foot edema of test compound to that of positive control was determined at a dose of 31.6 mg/kg in rat; -23/-81
Rattus norvegicus [4] = assay: Percent change in volume of foot edema of test compound to that of positive control was determined at a dose of 31.6 mg/kg in rat; -79/-65
Rattus norvegicus [5] = assay: Percent change in volume of foot edema of test compound to that of positive control was determined at a dose of 10 mg/kg in rat; +22/-73
Rattus norvegicus [6] = assay: Percent change in volume of foot edema of test compound to that of positive control was determined at a dose of 31.6 mg/kg in rat; -85/-82
Rattus norvegicus [7] = assay: Percent change in volume of foot edema of test compound to that of positive control was determined at a dose of 3.16 mg/kg in rat; -34/-79
Rattus norvegicus [8] = assay: Percent change in volume of foot edema of test compound to that of positive control was determined at a dose of 10 mg/kg in rat; -50/-80
Rattus norvegicus [9] = assay: Percent change in volume of foot edema of test compound to that of positive control was determined at a dose of 31.6 mg/kg in rat; -35/-69
Rattus norvegicus [10] = assay: Percent change in volume of foot edema of test compound to that of positive control was determined at a dose of 31.6 mg/kg in rat; -65/-69
Rattus norvegicus [11] = assay: Percent change in volume of foot edema of test compound to that of positive control was determined at a dose of 10 mg/kg in rat; -29/-62
Rattus norvegicus [12] = assay: Percent change in volume of foot edema of test compound to that of positive control was determined at a dose of 3.16 mg/kg in rat; -9/-69
Rattus norvegicus [13] = assay: Percent change in volume of foot edema of test compound to that of positive control was determined at a dose of 10 mg/kg in rat; -56/-69
Rattus norvegicus [14] = assay: Percent change in volume of foot edema of test compound to that of positive control was determined at a dose of 31.6 mg/kg in rat; -82/69
Rattus norvegicus [15] = assay: Percent change in volume of foot edema of test compound to that of positive control was determined at a dose of 31.6 mg/kg in rat; -69/-78
Rattus norvegicus [16] = assay: Percent change in volume of foot edema of test compound to that of positive control was determined at a dose of 10 mg/kg in rat; +3/-73
Rattus norvegicus [17] = assay: Percent change in volume of foot edema of test compound to that of positive control was determined at a dose of 3.16 mg/kg in rat; -13/-73
Rattus norvegicus [18] = assay: Percent change in volume of foot edema of test compound to that of positive control was determined at a dose of 31.6 mg/kg in rat; -73/-68
Rattus norvegicus [19] = assay: Percent change in volume of foot edema of test compound to that of positive control was determined at a dose of 10 mg/kg in rat; -38/-69
Rattus norvegicus [20] = assay: Percent change in volume of foot edema of test compound to that of positive control was determined at a dose of 31.6 mg/kg in rat; -30/-81
Rattus norvegicus [21] = assay: Percent change in volume of foot edema of test compound to that of positive control was determined at a dose of 31.6 mg/kg in rat; +7/-47
Rattus norvegicus [22] = assay: Percent change in volume of foot edema of test compound to that of positive control was determined at a dose of 10 mg/kg in rat; -53/-77
Rattus norvegicus [23] = assay: Percent change in volume of foot edema of test compound to that of positive control was determined at a dose of 3.16 mg/kg in rat; -18/-77
Rattus norvegicus [24] = assay: Percent change in volume of foot edema of test compound to that of positive control was determined at a dose of 31.6 mg/kg in rat; -88/-63
Rattus norvegicus [25] = assay: Percent change in volume of foot edema of test compound to that of positive control was determined at a dose of 10 mg/kg in rat; -36/-65
Rattus norvegicus [26] = assay: Percent change in volume of foot edema of test compound to that of positive control was determined at a dose of 31.6 mg/kg in rat; -80/-83
Rattus norvegicus [27] = assay: Percent change in volume of foot edema of test compound to that of positive control was determined at a dose of 10 mg/kg in rat; -14/-62
Rattus norvegicus [28] = assay: Percent change in volume of foot edema of test compound to that of positive control was determined at a dose of 31.6 mg/kg in rat; -69/-69
Rattus norvegicus [29] = assay: Percent change in volume of foot edema of test compound to that of positive control was determined at a dose of 31.6 mg/kg in rat; -67/-63
Rattus norvegicus [30] = assay: Percent change in volume of foot edema of test compound to that of positive control was determined at a dose of 10 mg/kg in rat; -34/-77
Rattus norvegicus [31] = assay: Percent change in volume of foot edema of test compound to that of positive control was determined at a dose of 31.6 mg/kg in rat; -15/-60
Cavia porcellus = species on record: Cavia porcellus; assay: Dose that protects 50% of guinea pig from collapse was determined in guinea pig anaphylaxis assay; conditions: read-out: PD50
How it was run: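 Guinea pigs dosed by gavage (10 mL/kg) with compound in 0.5% Tween 80/water; reference theophylline 100 mg/kg po. At 1–24 h, exposed in chamber to aerosolized 1% (w/v) egg albumin at 10 L air/min for up to 5 min; protected if no collapse within 5 min. PD50 by Litchfield and Wilcoxon.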

For OC(CCN1CCN(c2ccccc2)CC1)COc1cccc(C(F)(F)F)c1 (stereo not drawn), the PFA (Rattus norvegicus [1]) was -49 and the PFA (Rattus norvegicus [2]) was -26.
In the case of OC(COc1ccccc1)CN1CCN(c2ccccc2)CC1 (stereo not drawn), the PFA (Rattus norvegicus [3]) is reported as -23.
For COc1ccccc1N1CCN(CCC(O)COc2ccccc2)CC1 (stereo not drawn), the PFA (Rattus norvegicus [4]) was -79 and the PFA (Rattus norvegicus [5]) was 22.
Work on Cc1ccc(N2CCN(CCC(O)COc3ccccc3)CC2)cc1 (stereo not drawn) yielded a PFA (Rattus norvegicus [6]) of -85, a PFA (Rattus norvegicus [7]) of -34 and a PFA (Rattus norvegicus [8]) of -50.
In the case of OC(CCN1CCN(c2ccccc2)CC1)COc1cccc2ccccc12 (stereo not drawn), the PFA (Rattus norvegicus [9]) is reported as -35.
Work on OC(CCN1CCN(c2ccccc2)CC1)COc1ccc(-c2ccccc2)cc1 (stereo not drawn) yielded a PFA (Rattus norvegicus [10]) of -65 and a PFA (Rattus norvegicus [11]) of -29.
For NC(=O)c1ccc(OCC(O)CCN2CCN(c3ccc(F)cc3)CC2)cc1 (stereo not drawn), the PFA (Rattus norvegicus [12]) was -9, the PFA (Rattus norvegicus [13]) was -56 and the PFA (Rattus norvegicus [14]) was -82.
Compound COc1cccc(N2CCN(CCC(O)COc3ccccc3)CC2)c1 (stereo not drawn) has a PFA (Rattus norvegicus [15]) of -69 and a PFA (Rattus norvegicus [16]) of 3.
In the case of NC(=O)c1ccc(OCC(O)CCN2CCN(c3ccccn3)CC2)cc1 (stereo not drawn), the PFA (Rattus norvegicus [17]) is reported as -13, the PFA (Rattus norvegicus [18]) is reported as -73 and the PFA (Rattus norvegicus [19]) is reported as -38.
In the case of OC(CCN1CC=C(c2ccccc2)CC1)COc1ccccc1 (stereo not drawn), the PFA (Rattus norvegicus [20]) is reported as -30.
Compound OC(CCN1CCc2ccccc2C1)COc1ccccc1 (stereo not drawn) has a PFA (Rattus norvegicus [21]) of 7.
OC(CCN1CCN(c2ccc(F)cc2)CC1)COc1ccccc1 (stereo not drawn) was tested, and the PFA (Rattus norvegicus [22]) was -53, the PFA (Rattus norvegicus [23]) was -18 and the PFA (Rattus norvegicus [24]) was -88.
Work on CC(=O)c1ccc(N2CCN(CCC(O)COc3ccccc3)CC2)cc1 (stereo not drawn) yielded a PFA (Rattus norvegicus [25]) of -36 and a PFA (Rattus norvegicus [26]) of -80.
Compound COc1ccccc1OCC(O)CCN1CCN(c2ccccc2)CC1 (stereo not drawn) has a PFA (Rattus norvegicus [27]) of -14 and a PFA (Rattus norvegicus [28]) of -69.
COc1ccc(N2CCN(CCC(O)COc3ccccc3)CC2)cc1 (stereo not drawn) showed a PFA (Rattus norvegicus [29]) of -67 and a PFA (Rattus norvegicus [30]) of -34.
CN(C)CCOC(c1ccccc1)c1ccccc1 [DIPHENHYDRAMINE] showed a PFA (Rattus norvegicus [31]) of -15 and an ED50 (Cavia porcellus) of 23.3 mg/kg.
Work on Cn1c(=O)c2nc[nH]c2n(C)c1=O.O [THEOPHYLLINE] yielded an ED50 (Cavia porcellus) of 75 mg/kg.

Source: ChEMBL document CHEMBL1124808, “The synthesis and antiallergy activity of 1-(aryloxy)-4-(4-arylpiperazinyl)-2-butanol derivatives” (1990)
